From ChEMBL document CHEMBL2331484, “Synthesis and biological evaluation of scopoletin derivatives” (Bioorg Med Chem, 2013)
The source made the active and inactive calls. The calls are words filed in the database; no cut-off is given here.

What was measured:
[1] = system: HUVEC; assay: Antiproliferative activity against HUVEC assessed as growth inhibition rate after 24 hrs by MTT assay; type: functional, cell-based; settings: Homo sapiens
Outline: (§1)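 HUVECs (passages 3–5, primary cord isolates) seeded at 1 × 10⁴ cells/well. Medium replaced with M199 containing 1% FBS plus compound. Viability read by MTT after 24 h. Percent inhibition was calculated from A570 minus A630 of treated versus control wells, and IC50 determined. Triplicate experiments, means ± SEM.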

[2] = system: HUVEC; assay: Antiproliferative activity against HUVEC assessed as growth inhibition rate at 10 uM after 24 hrs by MTT assay; type: functional; settings: Homo sapiens, read-out: GI; outline: as §1
[3] = system: HUVEC; assay: Antiproliferative activity against HUVEC assessed as growth inhibition rate at 100 uM after 24 hrs by MTT assay; type: functional; settings: Homo sapiens, read-out: GI; outline: as §1
[4] = system: HCT-116; assay: Cytotoxicity against human HCT116 cells after 24 hrs by MTT assay; type: functional, cell-based; settings: HCT-116, 24 h
[5] = system: HUVEC; assay: Antiangiogenic activity against HUVEC assessed as inhibition of VEGF-induced migration at 25 umol/L after 20 hrs by microscopy; settings: Homo sapiens
[6] = system: BXPC-3; assay: Cytotoxicity against human BxPC3 cells after 24 hrs by MTT assay; type: functional, cell-based; settings: BXPC-3, 24 h
[7] = system: HuT78; assay: Cytotoxicity against human HUT78 cells after 24 hrs by MTT assay; type: functional, cell-based; settings: HuT78, 24 h
[8] = system: A-431; assay: Cytotoxicity against human A431 cells after 24 hrs by MTT assay; type: functional, cell-based; settings: A-431, 24 h
[9] = system: MDA-MB-435; assay: Cytotoxicity against human MDA-MB-435 cells after 24 hrs by MTT assay; type: functional, cell-based; settings: MDA-MB-435, 24 h
[10] = system: HUVEC; assay: Antiangiogenic activity against HUVEC assessed as inhibition of VEGF-induced cell migration at 25 umol/L after 20 hrs by Boyden chamber assay; type: functional, cell-based; settings: Homo sapiens
Outline: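 Boyden chamber, 8.0 µm membrane. HUVECs at 80% confluence serum-starved 12 h in basal medium and suspended at 1 × 10⁶ cells/mL. Pre-treated 30 min at room temperature with DMSO or compound (final 25 µmol/L). After 20 h cells fixed, stained, and counted in five random fields. Triplicate experiments.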

[11] = system: PANC-1; assay: Inhibition of MMP-2 protein expression in human PANC1 cells at 10 to 50 umol/L after 24 hrs by SDS-PAGE analysis; type: functional, cell-based
Outline: (§2)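 Gelatin zymography of culture medium from equal numbers of PANC-1 cells exposed to compound for 24 h. Samples run non-reduced and unboiled on 10% polyacrylamide with 1 mg/mL gelatin. Gel washed in 2.5% Triton X-100 buffer, digested 14 h at 37 °C in Tris–HCl/CaCl2/ZnCl2 buffer pH 7.6, then Coomassie-stained. Clear bands imaged.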

[12] = Cytotoxicity against human SHG44 cells after 24 hrs by MTT assay; type: functional, cell-based; settings: SHG-44, 24 h
[13] = system: PBMC; assay: Cytotoxicity against human PBMC after 24 hrs by MTT assay; type: cell-based
[14] = system: HUVEC; assay: Antiangiogenic activity against HUVEC assessed as inhibition of VEGF-induced branching and network formation at 25 umol/L after 5 hrs by microscopy; type: functional, cell-based; settings: Homo sapiens
Outline: (§3)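 Matrigel-coated wells gelled 37 °C 30 min. DMSO or compound (final 25 µmol/L) added for 30 min before plating. After 5 h, enclosed complete tubes counted in five random fields by microscopy. Triplicate experiments, means ± SEM.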

[15] = system: A549; assay: Cytotoxicity against human A549 cells after 24 hrs by MTT assay; type: functional, cell-based; settings: A549, 24 h
[16] = system: MKN-45; assay: Cytotoxicity against human MKN45 cells after 24 hrs by MTT assay; type: functional, cell-based; settings: MKN-45, 24 h
[17] = system: HL-60; assay: Cytotoxicity against human HL60 cells after 24 hrs by MTT assay; type: functional, cell-based; settings: HL-60, 24 h
[18] = system: PANC-1; assay: Inhibition of MMP-9 protein expression in human PANC1 cells at 10 to 50 umol/L after 24 hrs by SDS-PAGE analysis; type: functional, cell-based; outline: as §2
[19] = system: K562; assay: Cytotoxicity against human K562 cells after 24 hrs by MTT assay; type: functional, cell-based; settings: K562, 24 h
[20] = system: MDA-MB-231; assay: Cytotoxicity against human MDA-MB-231 cells after 24 hrs by MTT assay; type: functional, cell-based; settings: MDA-MB-231, 24 h
[21] = system: PANC-1; assay: Cytotoxicity against human PANC1 cells after 24 hrs by MTT assay; type: functional, cell-based; settings: PANC-1, 24 h
[22] = system: HepG2; assay: Cytotoxicity against human HepG2 cells after 24 hrs by MTT assay; type: functional, cell-based; settings: HepG2, 24 h
[23] = system: HUVEC; assay: Antiangiogenic activity against HUVEC assessed as inhibition of VEGF-induced tube formation at 25 umol/L after 5 hrs by microscopy; type: functional, cell-based; settings: Homo sapiens; outline: as §3
[24] = system: HUVEC; assay: Effect on total akt level in VEGF-stimulated HUVEC pretreated at 10 to 50 umol/L for 30 mins before VEGF addition by Western blot analysis; type: functional, cell-based; settings: Homo sapiens
[25] = species: Gallus gallus; assay: Antiangiogenic activity in chicken embryo chorioallantoic membrane model assessed as inhibition of new blood vessel formation at 5 nmol/egg after 48 hrs by microscopy; type: functional, tissue-based
Outline: (§4)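 Fertilized chicken eggs incubated seven days at 37.5 °C, ~55% humidity, and the air sac membrane was detached. Sterile 5 × 5 mm filter paper soaked with DMSO or compound (5 and 10 nmol/egg) was air-dried and placed on the CAM. Eggs were sealed and reincubated. Fat emulsion (20%) was injected into the CAM and vessels photographed. Three independent experiments.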

[26] = system: HUVEC; assay: Effect on total p38 MAPK level in VEGF-stimulated HUVEC pretreated at 10 to 50 umol/L for 30 mins before VEGF addition by Western blot analysis; type: functional, cell-based; settings: Homo sapiens
[27] = biological target: MAP kinase p38 (Homo sapiens) (UniProt O15264+Q15759+Q16539+P53778); assay: Inhibition of VEGF receptor signaling in VEGF-stimulated HUVEC assessed a effect on p38 MAPK phosphorylation pretreated at 10 to 50 umol/L for 30 mins before VEGF addition by Western blot analysis; type: protein assay
[28] = system: HUVEC; assay: Effect on total ERK1/2 level in VEGF-stimulated HUVEC pretreated at 10 to 50 umol/L for 30 mins before VEGF addition by Western blot analysis; type: functional, cell-based; settings: Homo sapiens
[29] = Inhibition of VEGF receptor signaling in HUVEC assessed a inhibition of VEGF-induced ERK1/2 phosphorylation pretreated at 10 to 50 umol/L for 30 mins before VEGF addition by Western blot analysis; type: cell-based; settings: Homo sapiens
[30] = Inhibition of VEGF receptor signaling in VEGF-stimulated HUVEC assessed a effect on src phosphorylation pretreated at 10 to 50 umol/L for 30 mins before VEGF addition by Western blot analysis; type: cell-based; settings: Homo sapiens
[31] = Inhibition of VEGF receptor signaling in HUVEC assessed a inhibition of VEGF-induced Akt phosphorylation pretreated at 10 to 50 umol/L for 30 mins before VEGF addition by Western blot analysis; type: cell-based; settings: Homo sapiens
[32] = system: HUVEC; assay: Effect on total src level in VEGF-stimulated HUVEC pretreated at 10 to 50 umol/L for 30 mins before VEGF addition by Western blot analysis; type: functional, cell-based; settings: Homo sapiens
[33] = species: Gallus gallus; assay: Antiangiogenic activity in chicken embryo chorioallantoic membrane model assessed as inhibition of new blood vessel formation at 10 nmol/egg after 48 hrs by microscopy; type: functional, tissue-based; outline: as §4

COc1cc2ccc(=O)oc2cc1OCC1CO1 (stereo not drawn)
IC50 [1]: 5.3 µM
inhibition of growth at 10 µM [2]: 62.2%
inhibition of growth at 100 µM [3]: 95.5%

COc1cc2ccc(=O)oc2cc1OCCBr
inhibition of growth at 10 µM [2]: 4.9%
inhibition of growth at 100 µM [3]: 5.6%

COc1cc2ccc(=O)oc2cc1OCCN1CCOCC1
inhibition of growth at 10 µM [2]: 0%
inhibition of growth at 100 µM [3]: 1.9%

COc1cc2ccc(=O)oc2cc1O [SCOPOLETIN]
IC50 [4]: > 100 µM
inhibition [5]: inactive
IC50 [6]: > 100 µM
IC50 [7]: > 100 µM
IC50 [8]: > 100 µM
IC50 [9]: > 100 µM
inhibition [10]: inactive
inhibition [11]: Active
IC50 [12]: > 100 µM
inhibition of growth at 10 µM [2]: 0%
IC50 [13]: > 100 µM
inhibition [14]: inactive
inhibition of growth at 100 µM [3]: 2.1%
IC50 [15]: > 100 µM
IC50 [16]: > 100 µM
IC50 [17]: > 100 µM
inhibition [18]: Active
IC50 [19]: > 100 µM
IC50 [20]: > 100 µM
IC50 [21]: > 100 µM
IC50 [22]: > 100 µM
inhibition [23]: inactive

COc1cc2ccc(=O)oc2cc1OCC(=O)c1ccc([N+](=O)[O-])cc1
inhibition of growth at 10 µM [2]: 4.1%
inhibition of growth at 100 µM [3]: 27.2%

COc1cc2ccc(=O)oc2cc1OCC(O)CN1CCCC1 (stereo not drawn)
inhibition of growth at 10 µM [2]: 0.5%
inhibition of growth at 100 µM [3]: 0.3%

CCN(CC)CC(O)COc1cc2oc(=O)ccc2cc1OC (stereo not drawn)
inhibition of growth at 10 µM [2]: 0.5%
inhibition of growth at 100 µM [3]: 0.3%

COc1cc2ccc(=O)oc2cc1OCCN1CCCCC1
inhibition of growth at 10 µM [2]: 0.1%
inhibition of growth at 100 µM [3]: 6.1%

COc1cc2ccc(=O)oc2cc1OCCCCl
inhibition of growth at 10 µM [2]: 0.1%
inhibition of growth at 100 µM [3]: 9.4%

COc1cc2ccc(=O)oc2cc1OCCN1CCCC1
inhibition of growth at 10 µM [2]: 1.9%
inhibition of growth at 100 µM [3]: 7.9%

COc1cc2ccc(=O)oc2cc1OCC(=O)c1ccc(Br)cc1
IC50 [4]: > 100 µM
Activity [24]: inactive
inhibition [5]: Active
inhibition [25]: Active
IC50 [6]: > 100 µM
IC50 [7]: 93.7 µM
Activity [26]: inactive
inhibition [27]: inactive
IC50 [1]: 16.8 µM
IC50 [8]: > 100 µM
Activity [28]: inactive
inhibition [29]: Active
IC50 [9]: > 100 µM
inhibition [10]: Active
inhibition [11]: Active
IC50 [12]: > 100 µM
inhibition of growth at 10 µM [2]: 13.2%
IC50 [13]: > 100 µM
inhibition [30]: inactive
inhibition [14]: Active
inhibition of growth at 100 µM [3]: 97.5%
IC50 [15]: > 100 µM
IC50 [16]: > 100 µM
inhibition [31]: Active
IC50 [17]: 90.4 µM
inhibition [18]: Active
IC50 [19]: 70 µM
IC50 [20]: 47 µM
IC50 [21]: 63.7 µM
Activity [32]: inactive
IC50 [22]: 90.4 µM
inhibition [23]: Active
inhibition [33]: Active

COc1cc2ccc(=O)oc2cc1OCC(=O)c1ccc(Cl)c(Cl)c1
inhibition of growth at 10 µM [2]: 0%
inhibition of growth at 100 µM [3]: 42.8%

COc1cc2ccc(=O)oc2cc1OCCCCBr
inhibition of growth at 10 µM [2]: 11.2%
inhibition of growth at 100 µM [3]: 16.9%
